# NPY-Y1 PAM-ag = potentiates or activates human NPY-Y1 receptor; P25929; NPY-Y1 expressing cells, potentiator/agonist activation; activation, % at 3.6 µM; 220,000 tested, 0.37% active; AID 1304; in the data active = activation above about 33%, passing the limit was not always enough;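 also: cells stimulated with NPY at EC10 then isoproterenol at EC100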
# Target sequence (P25929 whole entry, looked up): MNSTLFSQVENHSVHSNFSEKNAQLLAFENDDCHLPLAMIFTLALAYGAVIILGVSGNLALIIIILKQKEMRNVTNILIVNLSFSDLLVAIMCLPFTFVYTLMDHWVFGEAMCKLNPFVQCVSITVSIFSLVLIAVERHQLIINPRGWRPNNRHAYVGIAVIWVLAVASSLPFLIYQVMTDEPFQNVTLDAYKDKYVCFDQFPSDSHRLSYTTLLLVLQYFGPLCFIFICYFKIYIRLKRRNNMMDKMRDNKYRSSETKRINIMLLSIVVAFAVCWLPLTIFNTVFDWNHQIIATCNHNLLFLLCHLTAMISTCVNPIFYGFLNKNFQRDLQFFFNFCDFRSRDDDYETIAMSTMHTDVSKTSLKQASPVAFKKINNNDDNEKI
# KCC2 mod = modulators of human KCC2 chloride dependent transport. Q9H2X9. 190,000 tested, 2.2% active. B-score of Tl+ flux slope (higher = more flux/activation; lower = inhibition) at 10 µM. KCC2 cells, thallium flux FluoZin-2 fluorescence. AID 1456;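 active = thallium flux slope and its plate-corrected score both differing from the plate sample mean at a set confidence after two filtering rounds, in either direction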;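 also: slope of fluorescence scaled to starting intensity during 10 to 20 s after thallium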
# NPY Y2 blocker = blocks the human neuropeptide Y Y2 receptor; 140,000 tested, 0.99% active; inhibition, % at 2.7 µM; NPY-Y2 expressing cells, antagonist mode; P49146; in the data active = inhibition above about 17%
# NPY2 pot ag = potentiates or activates human NPY-Y2 receptor; 220,000 tested, 0.45% active; AID 1359; cells expressing NPY-Y2, potentiator/agonist read-out; activation, % at 3.6 µM; in the data active = activation above about 27%;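 also: cells stimulated with NPY near EC25 plus isoproterenol at EC100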
# NPY-Y1 antag = NPY-Y1 (human) receptor antagonism. AID 1040. inhibition, % at 3.6 µM. HEK293-CNG Y1 cells, membrane potential fluorescence; NPY at EC95, then isoproterenol. 200,000 tested, 1% active. P25929;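 active = inhibition above the campaign mean inhibition of all tested compounds plus 3 SD, cut at about 20% in these data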
#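 Material: HEK293 cells co-expressing NPY Y1 receptor and cyclic-nucleotide gated channel. Timing: compound incubation 1 h at room temperature, readout 45 min post-stimulation. Signal: fluorescence, membrane potential probe.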
# Furin inhibitor = inhibitors of human furin; inhibition, % at 20 µM or 30 µM; AID 463115; P09958; purified furin, fluorogenic substrate cleavage; 220,000 tested, 0.061% active; in the data active = inhibition above about 25%
# NPY1 antag ctr = counter-screen for NPY-Y2 antagonists: human NPY-Y1 antagonism. inhibition, % at 3.6 µM. cell-based NPY-Y1 antagonism counterscreen. shares compounds with NPY Y2 blocker. 710 tested, 19% active. AID 1256; in the data active = inhibition above about 20%;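 also: cells challenged with NPY then isoproterenol with cAMP sensed through a CNG channel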
# NPY2 antag conf = human NPY-Y2 antagonism, confirmation; inhibition, % at 2.8 µM; AID 1257; 710 tested, 32% active; shares compounds with NPY Y2 blocker; HEK293 NPY-Y2 CNG channel, membrane potential fluorescence;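 active = mean inhibition of triplicate wells above the hit cutoff set in the primary screen, cut at about 17% in these data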
# Hits are given with their value; . = inactive; / = not tested or not shown. Sampled rows, rich in hits. Any-hit rate of the full collection: about 3.7%.
SMILES,NPY-Y1 PAM-ag,KCC2 mod,NPY Y2 blocker,NPY2 pot ag,NPY-Y1 antag,Furin inhibitor,NPY1 antag ctr,NPY2 antag conf
COc1cc(-c2n[nH]c(=S)n2/N=C/c2cccn2C)cc(OC)c1OC,.,.,/,.,/,.,/,/
Cc1nc2ccccn2c1-c1ccnc(=S)[nH]1,.,.,/,.,/,.,/,/
OC12CCCCC1C(c1ccc3c(c1)OCO3)N(Cc1ccccc1F)CC2 (configuration not stated),.,.,18,.,.,.,.,.
COc1ccc(C2OC(=O)CC2C(=O)NCc2ccc(Cl)cc2)cc1OC (configuration not stated),.,.,/,.,.,.,/,/
O=C(Oc1cc(Cl)cc(Cl)c1)c1cnc2n(c1=O)CCS2,.,.,/,.,/,.,/,/
COc1cccc(N=c2oc3cc(O)ccc3cc2C(=O)NCC2CCCO2)c1 (configuration not stated),.,.,/,.,.,.,/,/
O=C(Cn1nc(-c2ccccc2)nc1-c1ccccc1)OC1CCCCC1,.,.,19,.,.,.,.,.
Cc1nc(-n2nnc3ccccc32)c2c3c(sc2n1)CCCC3,.,/,22,.,.,.,.,.
COc1ccccc1Nc1nnc(SCC(=O)NC(=O)Nc2ccc3c(c2)OCCO3)s1,.,.,.,.,.,.,/,/
O=C(CSc1nnnn1-c1ccc(Cl)cc1)NC(=O)Nc1ccc2c(c1)OCCO2,.,.,20,.,.,.,.,.
O=c1c2ccccc2nc(SCc2cccc(F)c2)n1Cc1ccco1,.,/,19,.,.,.,.,.
COc1ccccc1/C=C(/C#N)C(=O)O,.,.,/,.,/,.,/,/
COc1ccc(/C=N/NC(=O)CN(CCc2ccccc2)S(=O)(=O)c2ccc(NC(C)=O)cc2)cc1OC,.,.,18,.,.,.,.,44
COc1ccc(/C=N/NC(=O)CCOc2ccccc2C)cc1OC,.,/,35,.,.,.,.,.
CC(Sc1nc2sc3c(c2c(=O)n1-c1ccccc1)CCCC3)C(=O)O (configuration not stated),.,.,/,.,/,.,/,/
CS(=O)(=O)N1N=C(c2cccs2)CC1c1ccc(Cl)o1 (configuration not stated),.,.,/,.,.,.,/,/
CCc1ccc(/C=N/NC(=S)NCCc2ccccc2)cc1,.,.,33,.,.,.,28,30
CCCCCCNS(=O)(=O)c1ccc(NC(=O)C2CCCO2)cc1 (configuration not stated),.,.,31,.,.,.,.,29
COc1ccc(N2CCN(c3nc4c(c(=O)n(C)c(=O)n4C)n3Cc3ccccc3)CC2)cc1,.,.,.,.,.,.,/,/
CN(C)c1ccc(/C=C/c2ccc3ccccc3[n+]2C)cc1,.,.,.,.,.,.,/,/
CCCCOP(=O)(OCCCC)C(Nc1ccccc1)c1ccc2c(c1)OCO2 (configuration not stated),.,.,19,.,.,.,.,.
O=c1n(Cc2ccc(Cl)cc2)c2sc3c(c2c2ncnn12)CCCC3,.,.,41,.,.,.,22,32
O=C(NC1CCCCC1)C(c1cccnc1)N(CCc1ccccc1)C(=O)Cc1cccs1 (configuration not stated),.,.,22,.,.,.,.,.
COc1ccc(-c2nnc3sc(C(C)N4C(=O)c5ccccc5C4=O)nn23)cc1 (configuration not stated),.,.,21,.,.,.,.,29
O=C(NC12CC3CC(CC(C3)C1)C2)N(Cc1ccccc1)Cc1ccncc1,.,.,/,.,.,.,/,/
SMILES,NPY-Y1 PAM-ag,KCC2 mod,NPY Y2 blocker,NPY2 pot ag,NPY-Y1 antag,Furin inhibitor,NPY1 antag ctr,NPY2 antag conf
CCOC(=O)CSC1=C(C#N)C(c2ccco2)C(C(=O)Nc2cccc(C(F)(F)F)c2)=C(C)N1 (configuration not stated),.,.,18,.,.,.,.,19
COc1ccc(C2Nc3ccccc3C(=O)N2c2ccc(C)cc2)cc1Cn1cc([N+](=O)[O-])cn1 (configuration not stated),.,/,19,.,.,.,27,63
CCC(c1nnnn1CCc1ccccc1)N(Cc1ccco1)Cc1cc2cc(C)cc(C)c2[nH]c1=O (configuration not stated),.,.,17,.,.,.,.,.
COc1ccc(OC)c(-c2csc(N(CC3CCCO3)C(=O)C3CCCCC3)n2)c1 (configuration not stated),.,.,/,.,.,.,/,/
CC1CCCCN1S(=O)(=O)c1cccc(S(=O)(=O)N2CCOCC2)c1 (configuration not stated),.,.,/,.,/,.,/,/
O=[N+]([O-])c1cnc2nc(-c3ccncc3)nn2c1O,.,.,/,.,.,.,/,/
c1ccc2c(Nc3ccc4c(c3)OCCO4)c3c(nc2c1)CCC3,.,.,/,.,.,.,/,/
C/C(N)=C(/C#N)C(=O)CSc1nc2ccccc2c(=O)n1-c1ccc(C)c(Cl)c1,.,.,.,.,.,.,/,/
CCOc1ccc2ccccc2c1C(=O)N1CCN(c2ccccc2)CC1,.,/,18,.,.,.,.,.
CCOCCCNC(=S)N1CCN(Cc2ccc3c(c2)OCO3)CC1,.,.,/,.,.,.,/,/
Cn1cc(Br)c(C(=O)NNC(=O)c2ccccc2)n1,.,.,.,.,.,.,/,/
CCCc1nnc2n1N=C(c1ccc(OC)c(OC)c1)CS2,.,/,19,.,.,.,.,.
CC(NC(=S)Nc1ccc(S(=O)(=O)N2CCOCC2)cc1)C1CC2CCC1C2 (configuration not stated),.,.,.,.,.,.,/,/
O=C(CSc1cccc2cccc(Cl)c12)OCC(=O)N1CCN(C(=O)c2ccco2)CC1,.,.,19,.,.,.,.,.
Cc1csc(N/N=C/c2ccccn2)n1,.,.,/,.,.,.,/,/
COc1cc2c(cc1NC(=O)C(c1ccccc1)c1ccccc1)CCCC2,.,/,20,.,.,.,.,.
CC1=CC(C)(C)N(C(=O)c2ccccc2)c2ccc(C)cc21,.,.,.,.,.,.,/,/
Cc1ccc(/C=C/C(=O)c2ccccc2O)cc1,.,.,/,.,/,.,/,/
O=C(NCC1CCCO1)c1nc2c(nnn2Cc2ccccc2Cl)c(=O)[nH]1 (configuration not stated),.,.,18,.,.,.,.,.

# Compound activity from PubChem BioAssay.
